# Measurements: publication PMC11223228 (ACS Omega, 2024)
# Target: T1, EhPSP (Entamoeba histolytica, UniProt N9V397)
# T1 sequence (N9V397 1-205): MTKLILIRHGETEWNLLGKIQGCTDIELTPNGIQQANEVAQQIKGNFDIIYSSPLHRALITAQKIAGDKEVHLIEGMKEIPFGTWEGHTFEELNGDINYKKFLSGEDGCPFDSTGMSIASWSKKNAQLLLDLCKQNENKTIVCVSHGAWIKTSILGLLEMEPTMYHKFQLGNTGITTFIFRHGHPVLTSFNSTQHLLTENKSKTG
# Test: In vitro enzyme inhibition assay of EhPSP phosphatase activity
# Type: biochemical
# Conditions: for inhibition of enzymatic activity (in words): 21 compounds tested
# How it was run: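 Recombinant C-terminal 6X-His EhPSP, expressed in E. coli BL21 (DE3) and purified by Ni-NTA then size exclusion. Reaction in 50 mM HEPES-NaOH pH 8.0, 1 mM DTT, 1 mM EDTA, 25 μg enzyme. Compound preincubated 10 min RT, then OPLS added and run 2−5 min RT. Stopped with malachite green, A630 of released phosphate. % inhibition vs no-compound control, IC50 from log-concentration curve.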
"IC50 (IC50, OPLS 2.0 mM, compound 20 nM to 500 μM) [µM]",Compound,inhibition of enzymatic activity (in words)
,"O=S(=O)(O)c1ccc2c(S(=O)(=O)O)cccc2c1 [AE-562/12222184, 1,6-naphthalenedisulfonic acid]",displayed the inhibition of enzymatic activity
~368,"Cc1nc2ccc(CN(C)c3ccc(C(=O)N[C@@H](CCC(=O)O)C(=O)O)s3)cc2c(=O)[nH]1 [Raltitrexed, (2S)-2-[[5-[methyl-[(2-methyl-4-oxo-3H-quinazolin-6-yl)methyl]amino]thiophene-2-carbonyl]amino]pentanedioic acid]",displayed the inhibition of enzymatic activity
